# Shown are actives, neighbours in structure and some others; about 3.5% of the full set was active somewhere.
# MrgX1 agonist – activates human MrgX1 receptor signaling. actives 0.44% (n = 310,000). B-score at 10 µM. Q96LB2. MrgX1-HEK293 cells, Fluo-4 calcium fluorescence, agonist mode; hits give high values;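 active means calcium response B-score plate-corrected fluorescence ratio at least 3 library SD, with starting fluorescence B-score inside 5 SD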
# Target sequence (Q96LB2 whole entry, looked up): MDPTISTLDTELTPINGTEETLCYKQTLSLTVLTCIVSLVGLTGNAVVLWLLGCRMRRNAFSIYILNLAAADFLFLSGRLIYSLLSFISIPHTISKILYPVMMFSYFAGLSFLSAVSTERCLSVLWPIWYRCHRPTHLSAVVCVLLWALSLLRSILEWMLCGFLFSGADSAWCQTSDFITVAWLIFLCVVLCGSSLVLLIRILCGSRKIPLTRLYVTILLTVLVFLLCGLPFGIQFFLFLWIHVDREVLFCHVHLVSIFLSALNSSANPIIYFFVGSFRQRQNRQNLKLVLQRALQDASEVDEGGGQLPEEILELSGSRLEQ
#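 Material: HEK293 cells stably expressing human MrgX1 receptor | Quantity: 15,000 cells per well | Times: Cells plated overnight, dye loaded 0.5 h 37 °C, 0.5 h room temperature | Measured by: Kinetic Fluo-4 NW fluorescence of intracellular calcium | Control set: Positive and negative controls per plate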
# MrgX1 allo act – allosterically activates human MrgX1 receptor signaling; Q96LB2; MrgX1-HEK293, Fluo-4 calcium flux, FDSS; hits give high values; B-score at 10 µM; actives 0.63% (n = 310,000); AID 588675;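 active means plate-corrected calcium response at least 3 library SD above typical, normal starting fluorescence, not activating the receptor alone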;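 further: compound read alongside a low EC10 to EC30 dose of BAM8-22 agonist; peak minus trough fluorescence over baseline measured at the second addition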
# RGS4 act – RGS4 potentiation or activation; HEK293 M3R/inducible RGS4, carbachol calcium flux Fluo4; hits give low values; B-score at 10 µM; actives 0.92% (n = 310,000); AID 463111;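 active means B-score of the integrated calcium signal more than 4 SD below the library mean, with starting fluorescence not abnormally high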;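 further: negative B-score means reduced calcium response which marks RGS4 activation or potentiation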
#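 System: HEK293 FlpIn-TREx cells, stable M3R, doxycycline-inducible RGS4. Timing: overnight RGS4 induction, 30 min dye load 37 °C, 20 min compound RT. Also added: carbachol, ECmax concentration. Measured by: Fluo4 fluorescence kinetic imaging of calcium. Evaluation: integrated calcium ratio converted to B score.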
# MrgX1 antagonist – human MrgX1 receptor antagonism, primary screen | Q96LB2 | B-score at 10 µM | AID 588676 | MRGX1-HEK293 calcium flux, Fluo-4, BAM8-22 antagonism; hits give low values | actives 1.3% (n = 310,000);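 active means calcium-response B-score plate-corrected more than 3 library SD below zero, starting fluorescence within 5 deviations, no agonist response on first addition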;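 further: peak minus trough fluorescence over baseline after final BAM8-22 challenge near maximal dose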
# RGS4 block – inhibitors of human RGS4 | AID 463165 | HEK293 M3R/RGS4 inducible, Fluo-4 calcium flux; hits give high values; triggered by carbachol at its EC20 | B-score at 10 µM | actives 0.45% (n = 310,000) | P49798;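 active means B-score, a plate-corrected calcium signal, over three deviations above library mean, with baseline fluorescence within five deviations of library mean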;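 further: RGS4 expression induced by doxycycline in cells with stable M3 receptor; B-score is computed from the integrated fluorescence ratio over baseline after carbachol; higher B-score means a larger calcium signal and so more RGS4 inhibition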
# Target sequence (P49798 whole entry, looked up): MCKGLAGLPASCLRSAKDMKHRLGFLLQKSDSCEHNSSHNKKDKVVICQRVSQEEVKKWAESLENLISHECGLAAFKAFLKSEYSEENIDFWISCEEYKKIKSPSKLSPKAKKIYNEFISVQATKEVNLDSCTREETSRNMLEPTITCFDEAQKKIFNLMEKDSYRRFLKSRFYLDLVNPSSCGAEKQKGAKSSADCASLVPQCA
# Numbers stand for hits; – = inactive; · = no result given.
SMILES,MrgX1 agonist,MrgX1 allo act,RGS4 act,MrgX1 antagonist,RGS4 block
COc1ccc(-c2csc(N=C(N)N)n2)cc1,–,–,–,–,–
CC(=O)c1cccc(NC(=O)NC(C)c2ccc3c(c2)OCO3)c1 (stereo unspecified),–,–,–,–,–
Cc1cc(-c2nnc(SCC(=O)Nc3ccc(Br)cc3F)n2N)n[nH]1,–,–,–,–,–
Cc1cc(/C=C2\C(=N)N3N=C(C(C)C)SC3=NC2=O)c(C)n1-c1ccccc1,–,–,–,–,–
O=C(CSc1nc2ccccc2c(=O)n1-c1ccc(F)cc1F)c1c[nH]c2ccccc12,–,–,–,-5.1,–
CN(c1ccccc1)S(=O)(=O)c1ccc(C(=O)N2CCCC(C(F)(F)F)C2)cc1 (stereo unspecified),–,–,–,–,–
COc1ccccc1N(CC(=O)N1CCCCCC1)S(=O)(=O)c1ccc(C)cc1,–,–,–,–,–
CSc1nc(SCCO)c2sc3nc(-c4ccco4)c4c(c3c2n1)CC(C)(C)OC4,·,·,–,·,–
Cc1ccc(C)c(S(=O)(=O)N(C)C2CCS(=O)(=O)C2)c1 (stereo unspecified),–,–,–,–,–
Cc1cccc(N2CCN(C(=O)c3ccc4c(c3)NC(=O)C(CSCc3cccc(F)c3)N4)CC2)c1C (stereo unspecified),34,–,–,–,–
CCC1Oc2ccccc2N(CC(=O)NCCCN2CCN(Cc3ccccc3)CC2)C1=O (stereo unspecified),–,–,–,-5.3,–
CN(CC(=O)Nc1cccc(F)c1)C(=O)c1ccc(N2CCOCC2)c([N+](=O)[O-])c1,–,–,–,–,–
Cc1cc(C)c(S(=O)(=O)Nc2ccc3c4c(cccc24)CC3)c(C)c1,–,–,-7.55,–,–
COc1ccc(Nc2nc(C)nc3c2nnn3Cc2ccccc2Cl)c(OC)c1,–,–,–,–,–
CCN(CC(=O)NCc1ccco1)S(=O)(=O)c1ccc(OC)cc1,–,–,–,–,–
Cc1ccc(/C=C2/Sc3ccccc3N(CC(=O)NCCCOC(C)C)C2=O)cc1,–,–,–,-4.8,–
O=C(Cn1nnc2ccccc21)OCC(=O)c1ccccc1,–,–,–,-6.1,–
COc1cccc(/C=C/c2ccc3cccc(O)c3n2)c1OC,–,–,-7.4,–,–
CC(=O)Nc1ccc(S(=O)(=O)NCCC(=O)OCc2csc(CC(=O)Nc3ccccc3C)n2)cc1,–,–,–,-4.5,–
CCN1CCCC1CNC(=O)c1cc(OC)c(OC)c(OC)c1 (stereo unspecified),–,–,–,–,–
O=C(CNC(=O)C(c1ccccc1)c1ccccc1)N/N=C\c1cccc(O)c1,–,–,–,–,–
O=C(Oc1ccc(-c2cnc3ccccc3n2)cc1)c1cc([N+](=O)[O-])ccc1Cl,–,–,–,-4.9,–
CCn1c2nc(SCCN3CCOCC3)nnc2c2cc(C)cc(C)c21,–,–,–,–,–
CC(=O)Nc1ccc(S(=O)(=O)NCc2ccc(C(=O)NCCN3CCCCCC3)cc2)cc1,–,–,–,-9.4,–
CCOCCCNC(=O)/C(C#N)=C/c1cc(OC)c(O)c([N+](=O)[O-])c1,–,–,–,–,–
SMILES,MrgX1 agonist,MrgX1 allo act,RGS4 act,MrgX1 antagonist,RGS4 block
CCOc1ccc(S(=O)(=O)N2CCC(C(=O)N3CCN(c4ccccc4F)CC3)CC2)cc1C,–,–,-7.2,–,–
Cc1cc(C(=O)N2CCCC(Nc3ccc(C(C)C)cc3)C2)nn1C (stereo unspecified),–,–,–,–,–
CCN=c1scc(-c2ccccc2)n1/N=C/c1ccccn1,–,12,–,–,–
COc1ccccc1C1c2ccc3ccccc3c2Oc2ncn(CCCO)c(=N)c21 (stereo unspecified),–,–,–,–,–
CCOC(=O)C1CCN(C(=O)c2cc(COc3ccc(F)cc3F)on2)CC1,–,–,–,–,–
Cc1cccc(-c2oc3ccccc3c2-c2ccc3c(c2)OCO3)c1,–,–,–,-6,–
Cc1ccc(/C=C2\C(=O)ON=C2c2ccccc2)o1,–,–,–,–,–
Cc1c(Cc2ccccc2)sc(/N=C/c2c(O)ccc3ccccc23)c1C(N)=O,–,–,–,-7.6,–
CC(=O)COc1cc(C)cc2oc(=O)cc(-c3ccccc3)c12,–,–,–,–,–
O=c1c(Cl)c2oc3ccccc3nc-2c2ccccc12,–,–,–,-5.7,–
Cc1ccc2cc(/C=N/NC(=O)c3ccc(F)cc3)c(Cl)nc2c1,–,–,–,–,–
Cn1c(C2=C(O)CN(c3ccccc3)C2=N)nc2ccccc21,–,–,–,–,–
CC(C)(C)NC(=S)N/N=C\c1ccc(-c2ccc([N+](=O)[O-])cc2)o1,28.3,–,–,–,–
O=C(Nc1ccc(Br)c(C(F)(F)F)c1)c1ccccc1,–,–,–,–,–
O=C(NCc1cccnc1)C(=O)NCC1OCCN1S(=O)(=O)c1ccccc1 (stereo unspecified),–,–,–,–,–
Cc1cc(C(F)(F)F)c(C#N)c(Sc2ccccc2)n1,–,9.59,–,–,–
COc1ccccc1CNS(=O)(=O)c1ccc(Cl)s1,–,–,–,–,–
CC[n+]1c(/C=C/Nc2ccccc2)oc2ccc(OC)cc21,–,–,–,-7.4,–
O=C(c1ccc2oc(CCc3ccccc3)nc2c1)N1CC[C@H](O)C1,–,–,–,–,–
CN(C)S(=O)(=O)c1ccc(C(=O)NCCN2C(=O)S/C(=C\c3cccnc3)C2=O)cc1,–,–,–,–,–
Cc1csc(N/N=C/c2ccccc2F)n1,–,–,–,–,–
COc1ccc(/C=N/Nc2cc(C)nc3ccc(OC)cc23)c(OC)c1,–,–,-7.7,–,–
Cc1cc(C(=O)NC2CCCCC2)c2cc(F)ccc2n1,–,–,–,–,–
CCCCCCCCSc1nnc(CSc2nc3nc(C)cc(C)n3n2)o1,–,–,-8.3,–,–
COc1ccc([N+](=O)[O-])cc1NC(=O)Cc1noc2ccccc12,–,–,–,-9.68,–
C[C@@H](NC(=O)/C(C#N)=C/c1ccc(O)c(O)c1)c1ccccc1,–,–,·,–,·
CC(=O)O[C@H]1CC(=O)OC(C)(C)C2CC(=O)[C@]3(C)C(CC[C@@](C)([C@@H](O[C@@H]4O[C@H](CO)[C@@H](O)[C@H](O)[C@H]4O)c4ccoc4)[C@@]34O[C@@H]4C(=O)O)[C@]21C (stereo partly specified),–,–,·,–,·
C/C(=N/OC(=O)c1c(-c2ccccc2Cl)noc1C)c1cnccn1,–,–,-9.8,–,–
O=C1CCC([N+](=O)[O-])C(c2cc3c(cc2Cl)OCO3)N1 (stereo unspecified),–,–,–,-4.5,–
